{"source": "paper PMC9299459", "about": "(Clinical Pharmacology in Drug Development, 2021)", "key": {"[1]": {"type": "in vivo, human", "conditions": "for AUC(0-inf): AUCinf; for AUC(0-t): AUClast"}, "[2]": {"conditions": "repeated administration; cited from earlier work"}, "Safety and tolerability": {"test": "Safety and tolerability", "type": "in vivo, human", "conditions": "healthy participants", "procedure,_shortened": "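Open-label, randomized, 2-period, 2-sequence crossover in healthy men and women of non-childbearing potential, aged 18–55 years. Arms were a single oral 250 mg dose of test compound after overnight fast, or the same dose on day 5 of proton pump inhibitor 40 mg daily for 5 days. Dosing was supervised, in the morning with 240 mL water. All participants dosed at least once were included. AEs, ECGs, vital signs and safety labs were reviewed throughout.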"}, "[3]": {"conditions": "aqueous solution, cited from earlier work"}, "[4]": {"conditions": "Reference: single 250-mg crizotinib dose after overnight fasting"}, "[5]": {"conditions": "Test: esomeprazole 40 mg per day for 5 days and single 250-mg crizotinib dose after overnight fasting on day 5"}, "[6]": {"conditions": "healthy participants, plasma, single oral crizotinib 250 mg on day 5 of esomeprazole 40 mg/day (n = 15)"}, "[7]": {"conditions": "molar ratio PF-06260182/crizotinib, single oral crizotinib 250 mg alone (n = 15)"}, "[8]": {"conditions": "N = 15 per treatment, MedDRA preferred term"}, "[9]": {"conditions": "healthy participants, single oral crizotinib 250 mg on day 5 of esomeprazole 40 mg/day (n = 15)"}, "[10]": {"conditions": "human, plasma, oral, 250 mg, Adjusted Geometric Mean, Reference, Reference: single 250-mg crizotinib dose after overnight fasting"}, "[11]": {"conditions": "human, plasma, oral, Adjusted Geometric Mean, Test, Test: esomeprazole 40 mg per day for 5 days and single 250-mg crizotinib dose after overnight fasting on day 5"}, "[12]": {"conditions": "human, plasma, po, 250 mg, Arithmetic Mean ± SD, healthy participants, plasma, single oral crizotinib 250 mg on day 5 of esomeprazole 40 mg/day (n = 15)"}, "[13]": {"conditions": "human, plasma, po, 250 mg, Geometric Mean (%CV), healthy participants, plasma, single oral crizotinib 250 mg on day 5 of esomeprazole 40 mg/day (n = 15)"}}, "note": "Entries after “also recorded” stand apart in the source; their conditions may differ. Like-named read-outs stand apart in the source and are kept apart here."}
{"smiles": "CC(Oc1cc(-c2cnn(C3CCNC(=O)C3)c2)cnc1N)c1c(Cl)ccc(F)c1Cl", "note": "(stereo not shown) [PF‐06260182]", "values": [{"measurement": "AUCinf, Adjusted Geometric Mean, Reference", "setting": "[1]; [4]", "value": 446.0, "unit": "ng·h/mL"}, {"measurement": "AUClast, Adjusted Geometric Mean, Reference", "setting": "[1]; [4]", "value": 436.9, "unit": "ng·h/mL"}, {"measurement": "Cmax, Adjusted Geometric Mean, Reference", "setting": "[1]; [4]", "value": 34.8, "unit": "ng/mL"}, {"measurement": "AUCinf, Adjusted Geometric Mean, Test", "setting": "[1]; [5]", "value": 367.8, "unit": "ng·h/mL"}, {"measurement": "AUClast, Adjusted Geometric Mean, Test", "setting": "[1]; [5]", "value": 359.8, "unit": "ng·h/mL"}, {"measurement": "Cmax, Adjusted Geometric Mean, Test", "setting": "[1]; [5]", "value": 26.9, "unit": "ng/mL"}, {"measurement": "apparent t1/2, mean value", "setting": "[1]; both treatments (crizotinib alone and with esomeprazole)", "value": "≈ 20 hours"}, {"measurement": "AUCinf, Arithmetic Mean ± SD", "setting": "[1]; [6]", "value": "383 ± 127", "unit": "ng·h/mL"}, {"measurement": "AUCinf, Geometric Mean (%CV)", "setting": "[1]; [6]", "value": "364 (33) ng • h/mL"}, {"measurement": "AUClast, Arithmetic Mean ± SD", "setting": "[1]; [6]", "value": "376 ± 126", "unit": "ng·h/mL"}, {"measurement": "AUClast, Geometric Mean (%CV)", "setting": "[1]; [6]", "value": "357 (34) ng • h/mL"}, {"measurement": "Cmax, Arithmetic Mean ± SD", "setting": "[1]; [6]", "value": "27.7 ± 6.8", "unit": "ng/mL"}, {"measurement": "Cmax, Geometric Mean (%CV)", "setting": "[1]; [6]", "value": "26.8 (25) ng/mL"}, {"measurement": "t1/2 (terminal elimination half-life), Arithmetic Mean ± SD", "setting": "[1]; [6]", "value": "19.5 ± 5.9", "unit": "h"}, {"measurement": "tmax, median (range)", "setting": "[1]; [6]", "value": "6.00 (5.00‐8.05) h"}, {"measurement": "MRAUCinf (metabolite to parent ratio of AUCinf), Geometric Mean (%CV)", "setting": "[1]; molar ratio PF-06260182/crizotinib, single oral crizotinib 250 mg alone (n = 14)", "value": "0.18 (16)"}, {"measurement": "MRAUClast (metabolite to parent ratio of AUClast), Geometric Mean (%CV)", "setting": "[1]; [7]", "value": "0.19 (18)"}, {"measurement": "MRCmax (metabolite to parent ratio of Cmax), Geometric Mean (%CV)", "setting": "[1]; [7]", "value": "0.29 (26)"}]}
{"smiles": "C[C@@H](Oc1cc(-c2cnn(C3CCNCC3)c2)cnc1N)c1c(Cl)ccc(F)c1Cl", "note": "[Crizotinib]", "values": [{"measurement": "time to steady state", "setting": "[2]", "value": 15, "unit": "days"}, {"measurement": "gastrointestinal disorders (system organ class), all causality", "setting": "Safety and tolerability", "value": 11, "unit": "participants"}, {"measurement": "nervous system disorders (system organ class), all causality", "setting": "Safety and tolerability", "value": 4, "unit": "participants"}, {"measurement": "treatment-related gastrointestinal disorders (system organ class)", "setting": "Safety and tolerability", "value": 11, "unit": "participants"}, {"measurement": "Discontinuations due to AEs, all causality", "setting": "Safety and tolerability; N = 15 per treatment", "value": 0}, {"measurement": "Dose reductions or temporary discontinuation due to AEs", "setting": "Safety and tolerability; N = 15 per treatment", "value": 0}, {"measurement": "Participants with AEs, all causality", "setting": "Safety and tolerability; N = 15 per treatment", "value": "12 (12)"}, {"measurement": "Participants with AEs, treatment-related", "setting": "Safety and tolerability; N = 15 per treatment", "value": "12 (12)"}, {"measurement": "Participants with serious AEs", "setting": "Safety and tolerability; N = 15 per treatment", "value": 0}, {"measurement": "Participants with severe AEs", "setting": "Safety and tolerability; N = 15 per treatment", "value": 0}, {"measurement": "Abdominal pain upper, all causality", "setting": "Safety and tolerability; [8]", "value": 0}, {"measurement": "Abdominal pain, all causality", "setting": "Safety and tolerability; [8]", "value": "3 (3)"}, {"measurement": "Abdominal pain, treatment-related", "setting": "Safety and tolerability; [8]", "value": "3 (3)"}, {"measurement": "Abnormal gastrointestinal sounds, all causality", "setting": "Safety and tolerability; [8]", "value": "1 (1)"}, {"measurement": "Abnormal gastrointestinal sounds, treatment-related", "setting": "Safety and tolerability; [8]", "value": "1 (1)"}, {"measurement": "Diarrhea, all causality", "setting": "Safety and tolerability; [8]", "value": "11 (11)"}, {"measurement": "Diarrhea, treatment-related", "setting": "Safety and tolerability; [8]", "value": "11 (11)"}, {"measurement": "Dizziness, all causality", "setting": "Safety and tolerability; [8]", "value": "2 (2)"}, {"measurement": "Dizziness, treatment-related", "setting": "Safety and tolerability; [8]", "value": "2 (2)"}, {"measurement": "Fatigue, all causality", "setting": "Safety and tolerability; [8]", "value": "2 (2)"}, {"measurement": "Fatigue, treatment-related", "setting": "Safety and tolerability; [8]", "value": "2 (2)"}, {"measurement": "Headache, all causality", "setting": "Safety and tolerability; [8]", "value": "2 (2)"}, {"measurement": "Headache, treatment-related", "setting": "Safety and tolerability; [8]", "value": "2 (2)"}, {"measurement": "Nausea, all causality", "setting": "Safety and tolerability; [8]", "value": "2 (2)"}, {"measurement": "Nausea, treatment-related", "setting": "Safety and tolerability; [8]", "value": "2 (2)"}, {"measurement": "Number of AEs, all causality", "setting": "Safety and tolerability; treatment-emergent", "value": 28}, {"measurement": "Number of AEs, treatment-related", "setting": "Safety and tolerability; treatment-emergent", "value": 24}, {"measurement": "Number of AEs, treatment-related", "setting": "Safety and tolerability; treatment-emergent, listed as crizotinib", "value": "Twenty‐four"}, {"measurement": "Overall safety and tolerability", "setting": "Safety and tolerability; single 250-mg dose", "value": "generally safe and well tolerated"}, {"measurement": "solubility", "setting": "[3]; pH 1.6", "value": "> 10000", "unit": "µg/mL"}, {"measurement": "solubility", "setting": "[3]; pH 8.2", "value": "< 100", "unit": "µg/mL"}, {"measurement": "Effect of esomeprazole coadministration on peak exposure (Cmax)", "setting": "[1]; esomeprazole 40 mg once daily x 5 days, single crizotinib 250 mg", "value": "did not affect; also recorded: no effect"}, {"measurement": "tmax, median (range)", "setting": "[1]; [6]", "value": "5.00 (3.00‐6.00) h"}, {"measurement": "CL/F (apparent clearance after oral dose), Arithmetic Mean ± SD", "setting": "[1]; [9]", "value": "124.8 ± 40.9", "unit": "L/h"}, {"measurement": "CL/F (apparent clearance after oral dose), Geometric Mean (%CV)", "setting": "[1]; [9]", "value": "117.8 (33) L/h"}, {"measurement": "AUC(0-inf)", "setting": "[1]; [10]", "value": 2370, "unit": "ng·h/mL"}, {"measurement": "AUC(0-t)", "setting": "[1]; [10]", "value": 2240, "unit": "ng·h/mL"}, {"measurement": "Cmax", "setting": "[1]; [10]", "value": 115, "unit": "ng/mL"}, {"measurement": "AUC(0-inf)", "setting": "[1]; [11]", "value": 2120, "unit": "ng·h/mL"}, {"measurement": "AUC(0-t)", "setting": "[1]; [11]", "value": 2010, "unit": "ng·h/mL"}, {"measurement": "Cmax", "setting": "[1]; [11]", "value": 117, "unit": "ng/mL"}, {"measurement": "Tmax", "setting": "[1]; human, plasma, po, 250 mg", "value": 5, "unit": "h"}, {"measurement": "half-life", "setting": "[1]; human, plasma, po, 250 mg", "value": "35.8 ± 4.4", "unit": "h"}, {"measurement": "AUC(0-inf)", "setting": "[1]; [12]", "value": "2260 ± 891", "unit": "ng·h/mL"}, {"measurement": "AUC(0-inf)", "setting": "[1]; [13]", "value": 2120, "unit": "ng·h/mL"}, {"measurement": "AUC(0-t)", "setting": "[1]; [12]", "value": "2170 ± 876", "unit": "ng·h/mL"}, {"measurement": "AUC(0-t)", "setting": "[1]; [13]", "value": 2020, "unit": "ng·h/mL"}, {"measurement": "Cmax", "setting": "[1]; [12]", "value": "119 ± 32.9", "unit": "ng/mL"}, {"measurement": "Cmax", "setting": "[1]; [13]", "value": 115, "unit": "ng/mL"}, {"measurement": "half-life", "setting": "[1]; human, plasma, po, 250 mg, t1/2 (terminal elimination half-life), Arithmetic Mean ± SD, healthy participants, plasma, single oral crizotinib 250 mg after overnight fast, alone (n = 15)", "value": "33.2 ± 7", "unit": "h"}, {"measurement": "Median time to Cmax", "setting": "[1]; with or without esomeprazole, single crizotinib 250 mg", "value": 5, "unit": "h"}]}
{"smiles": "COc1ccc2nc([S@@+]([O-])Cc3ncc(C)c(OC)c3C)[nH]c2c1", "note": "[esomeprazole, Esomeprazole]", "values": [{"measurement": "gastrointestinal disorders (system organ class), all causality", "setting": "Safety and tolerability", "value": 3, "unit": "participants"}, {"measurement": "nervous system disorders (system organ class), all causality", "setting": "Safety and tolerability", "value": 2, "unit": "participants"}, {"measurement": "treatment-related gastrointestinal disorders (system organ class)", "setting": "Safety and tolerability", "value": 3, "unit": "participants"}, {"measurement": "Number of AEs, treatment-related", "setting": "Safety and tolerability; treatment-emergent", "value": 7}]}
